According to the EternaBench riboswitch data:

System: MS2 coat protein
Experiment: apparent Kd, MS2 coat protein; higher = weaker binding; RNA-MaP array; FMN 200 µM where present
Method in brief: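 Stalled E. coli RNA polymerase transcribed each design on Illumina sequencing-chip clusters. The clusters were titrated with SNAP-549-labelled MS2 coat protein, starting at 0.7 or 1.5 nM and doubling up to 3 µM, first without ligand and then with constant ligand, in 100 mM Tris-HCl pH 7.5, 80 mM KCl, 4 mM MgCl2, BSA, DTT, yeast tRNA and Tween-20. Green signal was normalised to red-channel RNA signal and to the control-cluster median Fmax. The apparent Kd is the median of filtered binding-curve fits made for each cluster.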

[1] = designed as: ON switch for flavin mononucleotide, no ligand
[2] = ligand present: flavin mononucleotide, designed as: ON switch for flavin mononucleotide
[3] = designed as: OFF switch for flavin mononucleotide, no ligand
[4] = ligand present: flavin mononucleotide, designed as: OFF switch for flavin mononucleotide

Sequence | apparent Kd [1] [nM] | apparent Kd [2] [nM] | apparent Kd [3] [nM] | apparent Kd [4] [nM]
AGUAAGAUGCAGAAGGUGUUAGCUAGAGCUACGACAUGAGGAUCACCCAUGUAAAACCGCCCGUACAAGGAUAUGCAUCUUACA | 6.12 | 5.54 |  | 
GCGGAACAUGAGGAUCACCCAUGUAUCCCAAAUAUGGACUCACAGGAUAUCCCGAGUUUCCAGUGGGAGAAGGGUGACUCCAGA | 21.7 | 11.1 |  | 
AGCUACGUUUCGUAGCAGUGUCAUCGAGAAGGCCCUGACAUGAGGAUCACCCAUGUUGUUACAUGGGAGGAUAUCGAUGAUACC | 13.3 | 5.32 |  | 
UUCUAACGAGGAUAUCGAUGGUGGAACAUGAGGAUCACCCAUGUAUGAGAUAUUGUAGUUCGAGAAGGCGUUCAGU |  |  | 42.1 | 32.5
CCUUUUGUAUAAGGAUAUGUAACAAGGUAUAGAUUGGUAGGAUUUGUGCUUACAGAAGGUAUACAUGAGGAUCACCCAUGUCGA |  |  | 23.1 | 59.5
UGUUUGCGGCAGGAUAUCCAUCCGCGGUGUGGUGGAGAAGGGCUGACAUGAGGAUCACCCAUGUGCGUCCUGUA |  |  | 19.4 | 27.5
UCAUAAAAGAUCCUAUUUAUCUACAUGAGGAUCACCCAUGUGCAGGAUAUGCUAUAUUUAAUAAAGCAGAAGGGCAAUAACCGC |  |  | 127 | 309
UCGAUGCUAGGAUAUACUAAUACAACUACUGUAGUGUCUUCACAUGAGGAUCACCCAUGUAGAAGGAGCAUAUA |  |  | 26.3 | 20.3
CGCACUAUACAUGAGGAUCACCCAUGUUAAUAUGAGGUAGUCAGAAGGCAUUGUAUGAGAUAUUAUGAGGAUAUGAUUAGUGCG | 226 | 41.4 |  | 
CUGAGGUCAGGAUAUGCAUGGCGGGACUUGCGUCGUGGCGUGCAGAAGGGACAUGAGGAUCACCCAUGUGGAGU |  |  | 165 | 287
GUGAAGGUAGGAUAUACGAUAAUAUAGGGUAGAUAUAUAACACAUGAGGAUCACCCAUGUAGAAGGACCAAUUG |  |  | 34.2 | 122
GCUUGUGAAGGAUAUACUGGAGGCGUGCGAUAGAAGCACGCACAUGAGGAUCACCCAUGUAGAAGGUCAGGCGU |  |  | 36.9 | 44.5
GUCGUGCGGCUUUGCUGUACGAGUACAUGAGGAUCACCCAUGUAGGAUAUGGUUCGCUUUGCGUGCCAGAAGGGCGUGCGUUGU |  |  | 28.7 | 28.1
UUAUGCUUUAAGAAGGUUCAAACUACAUAUUGCGCACAUGAGGAUCACCCAUGUUGGUGAAUAAGAAAGGAUAUUAGACUGUGC |  |  | 332 | 223
ACAAUAAAGGGUCUGGUUCCAUACAUGAGGAUCACCCAUGUCAAGGAUAUAACGGACGGGCGCCGUUAGAAGGUGACGACUGCG |  |  | 132 | 401
GACAUACGCGAUCCUUGGACAUGAGGAUCACCCAUGUACCGGAAGGAUAUCCUUCGCAAAAGCUAGGAGAAGGUUCGGUAGGUC |  |  | 26.1 | 86.1
GCCACAAGGGCAGGAUAUGAACUUAAUGGCAGUUUAGAAGGGUCACUCGUGGGUUAAAAUCACAUGAGGAUCACCCAUGUAUAG | 664 | 84.7 |  | 
ACGACGAAAGUCGAACGAUGAUCGAGAAGGACAUGAGGAUCACCCAUGUCUGCUGUAACAGCCAUGUAGGAUAUCGAUCAUCGA |  |  | 3.62 | 4.13
GCUGUCGCAUGAGGAUAUGGUCAGCUUUGCUGACCAGAAGGCAUGUCAAUAGACAUGAGGAUCACCCAUGUAGUUCGGGCGGCU | 849 | 76.1 |  | 
AAAAAACAUGAGGAUCACCCAUGUCCUCGGACGUGAGGAUAUGUACAGACUUCGGUCUGUACAGAAGGCACGUCAA | 512 | 446 |  | 
GAGUGGCGAUUAGGAUAUACAGUGAUAAUGAUAGUAGAAGGAAUUGACAUGAGGAUCACCCAUGUAGGACUAAUCCAGAGAGAG | 96.1 | 84.9 |  | 
AGCCGAGUAGGAUAUGCAUACUUACAGGAAAGCUGUAUGGUACAUGAGGAUCACCCAUGUAGAAGGGCUCUGAA |  |  | 25 | 21.2
GUGGCUGUUAGGCUUGCGCCGGCGACAGAAGGCCAACAUGAGGAUCACCCAUGUACAAAGACCAUGGAGGAUAUGUUGCCAGUG | 41.8 | 8.95 |  | 
AAUGGCGCGAUAGCGCUAAUUAAAACAUGAGGAUCACCCAUGUAGGAUAUCCUACCGAAAUGGUAGGAGAAGGACAAGCAAUGA |  |  | 23.5 | 18.7
ACGUAUCAUGUCAGGAUAUAGCUAGCUACGGCUAGCUAGAAGGGACAUGAGGAUCACCCAUGUCAAAGAUACGU |  |  | 14 | 19
AGCUAAAUGUCAGGAUAUGCCCGCCAGGUGGAAGCAGAAGGGACAUACCAGACAUGAGGAUCACCCAUGUAAACUGGGUAAGAA | 142 | 126 |  | 
UGCGCCUGCGAGAAGGCACAGAUCCAGCUCUUGACAUGAGGAUCACCCAUGUGAGGAUAUCGCAGGCGCGAAUUGGGACAAUCU |  |  | 12.8 | 74.1
GCCAUCGCAUGAGGAUAUGCUCCGGUUUCCGGAGCAGAAGGUAUGUCAUAAGACAUGAGGAUCACCCAUGUAGUUAAGAUGGCA | 252 | 30 |  | 

Sequence | apparent Kd [1] [nM] | apparent Kd [2] [nM] | apparent Kd [3] [nM] | apparent Kd [4] [nM]
UGUGCGUUGAUCUUCGAUCGGAGUACAUGAGGAUCACCCAUGUAGGAUAUUCAAAGACGCAGAUAGAAGAAGGACAUAGGUUUC |  |  | 10.1 | 11.1
CGACACCACACAGGAUAUGCUGGACUUUGUCCAGCAGAAGGGUGUAAACAUGAGGAUCACCCAUGUAUGGUGUCGAAAUUUAAU | 382 | 21.1 |  | 
CCACGACAUGAGGAUCACCCAUGUCAGGAUAUCCCUCAUUGUAUGAAAAUACAAUGAGGGAGAAGGGACGUGAC |  |  | 33.8 | 31.6
AAAUCAGCAGGAUAUGCGAUGUUAUGCUAGAUAGCGGGACCACAUGAGGAUCACCCAUGUAGAAGGGCUAGAUA |  |  | 34.9 | 16.8
AGAAAUAAAAGAGAGGAUAUCCAAAAGAAAACAUGAGGAUCACCCAUGUAAAAGAAAAUAAAAUGGGAGAAGGCUCAAAAUAAAGA | 115 | 22.6 |  | 
AUUGUAUGGAAAGGAUAUAGAAUAUUAUUUUAACAUGAGGAUCACCCAUGUAACCUUAUGUGUAGCUAGAAGGUUCGUUUGUUA |  |  | 88.2 | 97.8
GGUUGACAAAGUCAACCAUAACGAACAUGAGGAUCACCCAUGUAGGAUAUGCUACUCAAAGAGUAGCAGAAGGACAUGUGUCUU |  |  | 32.6 | 161
GGAAAACAUGAGGAUCACCCAUGUGAGGAUAUCGAUGUCCAAGAAAAAGUGCGGGACUCGAGAAGGCACUUGGA |  |  | 58.9 | 36.8
ACCGUUGAAGCAGGAUAUUAUAGCGCCAGCGUAUAAGAAGGGCUUCAACAUGAGGAUCACCCAUGUUGGAGUACCUCAAAAGUG |  |  | 5.53 | 23.7
ACGACGAAAGUCGAACGAUGUAGCAGAAGGACAUGAGGAUCACCCAUGUCAGCUGUAACAGCCAUGUAGGAUAUGCUACAUCGA |  |  | 4.35 | 5.67
AGUGUCAUCGAGAAGGCCUCAACAUGAGGAUCACCCAUGUUGUAAUAUGGGAGGAUAUCGAUGAUACAGCUACGUUUCGUAGCG | 19.9 | 5.82 |  | 
ACGUUUUUUGAGGAUAUGCGAUAGUUUUAUAUCGUAGAAGGCGAUACAUGAGGAUCACCCAUGUUUAUGGGCAU |  |  | 167 | 197
GGAUGACAAAGUCAUCCAAUACGAACAUGAGGAUCACCCAUGUAGGAUAUGCUAGUCAAAGACUAGCAGAAGGACAUGUGCCUU |  |  | 39.2 | 238
AGAUAGUCAGGAUAUACGUGGAUGGAACACUUAUUUCCACUACAUGAGGAUCACCCAUGUAGAAGGGACUAUCA |  |  | 17.8 | 17.8
CUUGUACAUGAGGAUCACCCAUGUUAGGAUAUCUCGCCGUCGGCUUGCCGACGGUAUUAGAGAAGGGACUAGGG |  |  | 35.4 | 39.5
UGAAUGGCAGGAUAUACAUGAGGAUCACCCAUGUUGCUGCUCUAUAUGCCGUCCUUGAGUAGAAGGGUCAUUUA |  |  | 19.2 | 32.5
UGGUACUAGGGAGGAUAUGGGAAGAUACAUGAGGAUCACCCAUGUUUAAGAAUGCCGAAAGGCAACUAGAAGGCCCUAGUACCU | 430 | 19.9 |  | 
CACAAGAAAGUCGAACUAUGUAGGAGAAGGAGUAUAACAUGACAUGAGGAUCACCCAUGUGCCAAUUAGGAUAUUUUAUAUGGG |  |  | 184 | 97.7
GAUCUGGCAGGAUAUACAUGAGGAUCACCCAUGUGCGAGCUAGCGAAAGCUAGCUCAGGUAGAAGGGUCAGAUC |  |  | 12.7 | 15.5
UCCUUGUCCUGAGGAUAUCCGUGGUGACCGAAAGGAGAAGGCAGGACAUGAGGAUCACCCAUGUACCCAGAAAACGUGCAGAGA |  |  | 35.9 | 232
GCUAUCGGGUGAGGAUAUAUAAUUGUGAUUAAAAUAGAAGGCAUCUCAGAAGACAUGAGGAUCACCCAUGUAGUUAAGAUGGCA | 23.8 | 20.1 |  | 
UUUACAUUACGAGGAUAUCAUUUAUUUCAUGUUUGAGAAGGCGUUUUUUUUAUUACCUUACAUGAGGAUCACCCAUGUUUCUUU | 35.8 | 21.8 |  | 
GGACGUCACAUGAACAUGAGGAUCACCCAUGUAAAUUCUCAUGAGGAUAUGGAUCCUAAUUGGAUCCAGAAGGCGUGGACGUCC | 1030 | 415 |  | 
GAAUGGGUAGAAGGACAUGAGGAUCACCCAUGUAGUGUGACUAAGGAUAUUAGAGAAGAUUGACGUAAGAAGGUAGAUGUGAGG |  |  | 134 | 117
GUAGCUAUCGCAGGAUAUCCUCAGCGGAAACGCACAUGAGGAUCACCCAUGUAAAUAAAUAAUUUGGAGAAGGGCGAUAGCUAC | 323 | 26.8 |  | 
CGAAGUAGCACAGGAUAUCAUACAUGAGGAUCACCCAUGUCAAGAAACAAAUGAGAAGGGUGCAGGCGGUGUUGGAGCUGUUGC | 99.4 | 14.1 |  | 
UUUAAUUUAAUUAAGAUCACAUGAGGAUCACCCAUGUAAUUAUAGGAUAUCAGCUCGAAUAGAGCUGAGAAGGAUAAUUACAUA |  |  | 89.5 | 57.7
